From PubChem BioAssay AID504825 (Southern Research Specialized Biocontainment Screening …, 2011)

Tested on: HEp-2 viability, luminescence (CellTiter-Glo)
Assay: viability of uninfected HEp-2 host cells – cell-based, synthesized compounds, set 10, cytotoxicity control for RSV antiviral project, dose response (AID 504825)
How it was run: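 Controls: Cell-only wells, 100% reference | Assay system: Uninfected HEp-2 human cells, compound cytotoxicity | Input: 10,595 HEp-2 cells per well | Measured by: CellTiter-Glo luminescence | Repeats: Triplicate | Buffer or medium: DMEM/F12 | Schedule: 6 d compound exposure, 37 °C | Evaluation: % viability and CC50, 4-parameter fit | Dosing: 8-point twofold dilution series, 0.5% DMSO final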

| SMILES | CC50 [µM] |
| --- | --- |
| COc1ccc(C)c(NC(=O)[C@@H]2CCCN2S(=O)(=O)c2cccc3cccnc23)c1 | 47.7 |
| Cc1cc(NC(=O)[C@@H]2CCCN2S(=O)(=O)c2cccc3cccnc23)n(C(C)(C)C)n1 | 55.1 |
| Cc1ccc(NC(=O)[C@@H]2CCCN2S(=O)(=O)c2cccc3cccnc23)c(C)c1 | 29 |
